Marks after values point to notes of the source that are not given here. Residues, ends and D or L forms follow the SMILES beside them.
What was measured:
[1] = Serum biochemistry of rats at the end of treatment; type: in vivo, Sprague-Dawley rats; conditions: median (IQR)
[2] = Single-dose i.v. pharmacokinetics in mice; type: in vivo, CD-1 mice; conditions: 5 mg/kg single i.v. bolus, n=4/time point
Summary of the method: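 Male and female CD-1 mice received a single 5 mg/kg i.v. bolus into the lateral tail vein, with 2/sex per time point. EDTA blood was taken by terminal cardiac puncture at 0.25, 1, 2, 4, 8 and 24 h; plasma was stored at −80°C. Sparse-sampling NCA used nominal times, linear-up/log-down AUC, and excluded values below LLOQ.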

in vivo = conditions: Sprague-Dawley, rat, iv

CC[C@H](C)[C@@H]1NC(=O)[C@@H]2CSSC[C@H](NC(=O)[C@H](CCCNC(=N)N)NC(=O)[C@@H]3CSSC[C@H](NC1=O)C(=O)N[C@@H]([C@@H](C)O)C(=O)N[C@@H](CCCNC(=N)N)C(=O)NCC(=O)N[C@@H](Cc1ccccc1)C(=O)N3)C(=O)N[C@@H](CC(C)C)C(=O)N[C@H]1CSSC[C@H](NC(=O)[C@H](C(C)C)NC(=O)CNC(=O)[C@H](CCCNC(=N)N)NC(=O)[C@H](CCCNC(=N)N)NC1=O)C(=O)N[C@@H](CCCNC(=N)N)C(=O)N2 [RTD-1, Rhesus theta (θ) defensin-1] (HELM PEPTIDE1{G.F.C.R.C.L.C.R.R.G.V.C.R.C.I.C.T.R}$PEPTIDE1,PEPTIDE1,3:R3-16:R3|PEPTIDE1,PEPTIDE1,5:R3-14:R3|PEPTIDE1,PEPTIDE1,7:R3-12:R3|PEPTIDE1,PEPTIDE1,1:R1-18:R2$$$V2.0)
A/G ([1]; female, 5 mg/kg/day): 2.1 (0.2) | ALP ([1]; female, 5 mg/kg/day): 92.0 (21.0) U/L | ALT ([1]; female, 5 mg/kg/day): 35.0 (7.0) U/L | AST ([1]; female, 5 mg/kg/day): 139.0 (35.0) U/L | Albumin ([1]; female, 5 mg/kg/day): 3.9 (0.3) g/dL | CK ([1]; female, 5 mg/kg/day): 792.0 (198.0) U/L | Calcium ([1]; female, 5 mg/kg/day): 9.8 (0.2) mg/dL | Chloride ([1]; female, 5 mg/kg/day): 105.0 (2.0) mmol/L | Cholesterol ([1]; female, 5 mg/kg/day): 55.0 (15.0) mg/dL | Creatinine ([1]; female, 5 mg/kg/day): 0.3 (0.0) mg/dL | GGT ([1]; female, 5 mg/kg/day): 0.0 (0.0) U/L | Globulin ([1]; female, 5 mg/kg/day): 1.8 (0.1) g/dL | Glucose ([1]; female, 5 mg/kg/day): 97.0 (16.0) mg/dL | Phos ([1]; female, 5 mg/kg/day): 7.3 (0.8) mg/dL | Potassium ([1]; female, 5 mg/kg/day): 4.9 (0.4) mmol/L | Sodium ([1]; female, 5 mg/kg/day): 143.0 (1.0) mmol/L | T-Bil ([1]; female, 5 mg/kg/day): 0.0 (0.0) mg/dL | TP ([1]; female, 5 mg/kg/day): 5.8 (0.5) g/dL | Triglycerides ([1]; female, 5 mg/kg/day): 25.0 (7.0) mg/dL | Urea N ([1]; female, 5 mg/kg/day): 20.0 (2.0) mg/dL | A/G ([1]; female, 10 mg/kg/day): 2.2 (0.2) | ALP ([1]; female, 10 mg/kg/day): 109.5 (30.5) U/L | ALT ([1]; female, 10 mg/kg/day): 32.5 (6.0) U/L | AST ([1]; female, 10 mg/kg/day): 122.0 (14.3) U/L | Albumin ([1]; female, 10 mg/kg/day): 3.9 (0.1) g/dL | CK ([1]; female, 10 mg/kg/day): 473.5 (211.3) U/L | Calcium ([1]; female, 10 mg/kg/day): 10.0 (0.3) mg/dL | Chloride ([1]; female, 10 mg/kg/day): 105.0 (2.0) mmol/L | Cholesterol ([1]; female, 10 mg/kg/day): 55.0 (26.5) mg/dL | Creatinine ([1]; female, 10 mg/kg/day): 0.3 (0.0) mg/dL | GGT ([1]; female, 10 mg/kg/day): 0.0 (0.0) U/L | Globulin ([1]; female, 10 mg/kg/day): 1.8 (0.2) g/dL | Glucose ([1]; female, 10 mg/kg/day): 99.0 (5.5) mg/dL | Phos ([1]; female, 10 mg/kg/day): 7.1 (0.8) mg/dL | Potassium ([1]; female, 10 mg/kg/day): 5.1 (0.5) mmol/L | Sodium ([1]; female, 10 mg/kg/day): 142.5 (1.0) mmol/L | T-Bil ([1]; female, 10 mg/kg/day): 0.0 (0.0) mg/dL | TP ([1]; female, 10 mg/kg/day): 5.7 (0.4) g/dL | Triglycerides ([1]; female, 10 mg/kg/day): 26.0 (11.5) mg/dL | Urea N ([1]; female, 10 mg/kg/day): 21.0 (1.8) mg/dL | A/G ([1]; female, 20 mg/kg, day 2): 3.0 (0.4)^c^,^d^,^e | ALP ([1]; female, 20 mg/kg, day 2): 142.0 (34.5)^d^,^e U/L | ALT ([1]; female, 20 mg/kg, day 2): 62.0 (28.5)^c^,^d^,^e U/L | AST ([1]; female, 20 mg/kg, day 2): 397.0 (345.5)^d^,^e U/L | Albumin ([1]; female, 20 mg/kg, day 2): 3.0 (0.6)^d^,^e g/dL | CK ([1]; female, 20 mg/kg, day 2): 1,506.0 (2,604.5) U/L | Calcium ([1]; female, 20 mg/kg, day 2): 10.3 (0.6)^c^,^d mg/dL | Chloride ([1]; female, 20 mg/kg, day 2): 104.0 (3.0) mmol/L | Cholesterol ([1]; female, 20 mg/kg, day 2): 52.0 (6.5) mg/dL | Creatinine ([1]; female, 20 mg/kg, day 2): 0.5 (0.2)^c^,^d^,^e mg/dL | GGT ([1]; female, 20 mg/kg, day 2): 4.0 (5.5)^c^,^d^,^e U/L | Globulin ([1]; female, 20 mg/kg, day 2): 1.0 (0.3)^c^,^d^,^e g/dL | Glucose ([1]; female, 20 mg/kg, day 2): 218.0 (70.0)^c^,^d^,^e mg/dL | Phos ([1]; female, 20 mg/kg, day 2): 9.3 (5.0) mg/dL | Potassium ([1]; female, 20 mg/kg, day 2): 4.9 (0.7) mmol/L | Sodium ([1]; female, 20 mg/kg, day 2): 141.0 (2.5)^c mmol/L | T-Bil ([1]; female, 20 mg/kg, day 2): 0.0 (0.0) mg/dL | TP ([1]; female, 20 mg/kg, day 2): 3.9 (0.8)^c^,^d^,^e g/dL | Triglycerides ([1]; female, 20 mg/kg, day 2): 106.0 (36.5)^c^,^d^,^e mg/dL | Urea N ([1]; female, 20 mg/kg, day 2): 20.0 (3.0) mg/dL | A/G ([1]; male, 5 mg/kg/day): 2.2 (0.3) | ALP ([1]; male, 5 mg/kg/day): 212.0 (40.3) U/L | ALT ([1]; male, 5 mg/kg/day): 40.0 (9.8) U/L | AST ([1]; male, 5 mg/kg/day): 133.0 (34.0) U/L | Albumin ([1]; male, 5 mg/kg/day): 3.8 (0.0) g/dL | CK ([1]; male, 5 mg/kg/day): 765.5 (395.5) U/L | Calcium ([1]; male, 5 mg/kg/day): 9.8 (0.4) mg/dL | Chloride ([1]; male, 5 mg/kg/day): 104.5 (1.8) mmol/L | Cholesterol ([1]; male, 5 mg/kg/day): 70.5 (10.3) mg/dL | Creatinine ([1]; male, 5 mg/kg/day): 0.2 (0.1) mg/dL | GGT ([1]; male, 5 mg/kg/day): 0.0 (0.0) U/L | Globulin ([1]; male, 5 mg/kg/day): 1.7 (0.2) g/dL | Glucose ([1]; male, 5 mg/kg/day): 72.5 (16.3) mg/dL | Phos ([1]; male, 5 mg/kg/day): 8.5 (0.5) mg/dL | Potassium ([1]; male, 5 mg/kg/day): 5.2 (0.2) mmol/L | Sodium ([1]; male, 5 mg/kg/day): 144.0 (1.8) mmol/L | T-Bil ([1]; male, 5 mg/kg/day): 0.0 (0.0) mg/dL | TP ([1]; male, 5 mg/kg/day): 5.5 (0.2) g/dL | Triglycerides ([1]; male, 5 mg/kg/day): 37.0 (21.5) mg/dL | Urea N ([1]; male, 5 mg/kg/day): 16.5 (4.0) mg/dL | A/G ([1]; male, 10 mg/kg/day): 2.4 (0.2) | ALP ([1]; male, 10 mg/kg/day): 212.5 (51.5) U/L | ALT ([1]; male, 10 mg/kg/day): 32.5 (4.5) U/L | AST ([1]; male, 10 mg/kg/day): 113.5 (16.8) U/L | Albumin ([1]; male, 10 mg/kg/day): 3.7 (0.2) g/dL | CK ([1]; male, 10 mg/kg/day): 612.5 (254.8) U/L | Calcium ([1]; male, 10 mg/kg/day): 9.7 (0.2) mg/dL | Chloride ([1]; male, 10 mg/kg/day): 105.0 (1.0) mmol/L | Cholesterol ([1]; male, 10 mg/kg/day): 66.0 (14.3) mg/dL | Creatinine ([1]; male, 10 mg/kg/day): 0.3 (0.1) mg/dL | GGT ([1]; male, 10 mg/kg/day): 0.0 (0.0) U/L | Globulin ([1]; male, 10 mg/kg/day): 1.6 (0.2) g/dL | Glucose ([1]; male, 10 mg/kg/day): 83.0 (6.8) mg/dL | Phos ([1]; male, 10 mg/kg/day): 8.6 (1.0) mg/dL | Potassium ([1]; male, 10 mg/kg/day): 5.1 (0.3) mmol/L | Sodium ([1]; male, 10 mg/kg/day): 144.0 (0.0) mmol/L | T-Bil ([1]; male, 10 mg/kg/day): 0.0 (0.0) mg/dL | TP ([1]; male, 10 mg/kg/day): 5.4 (0.3) g/dL | Triglycerides ([1]; male, 10 mg/kg/day): 29.0 (5.3) mg/dL | Urea N ([1]; male, 10 mg/kg/day): 19.0 (3.5) mg/dL | A/G ([1]; male, 20 mg/kg, day 2): 2.7 (0.1)^c^,^d^,^e | ALP ([1]; male, 20 mg/kg, day 2): 232.0 (45.0) U/L | ALT ([1]; male, 20 mg/kg, day 2): 74.0 (38.0)^d^,^e U/L | AST ([1]; male, 20 mg/kg, day 2): 245.0 (100.0)^d^,^e U/L | Albumin ([1]; male, 20 mg/kg, day 2): 2.7 (0.0)^c^,^d^,^e g/dL | CK ([1]; male, 20 mg/kg, day 2): 707.0 (615.0) U/L | Calcium ([1]; male, 20 mg/kg, day 2): 9.4 (0.5)^d mg/dL | Chloride ([1]; male, 20 mg/kg, day 2): 101.0 (1.0)^c^,^d^,^e mmol/L | Cholesterol ([1]; male, 20 mg/kg, day 2): 67.0 (7.0) mg/dL | Creatinine ([1]; male, 20 mg/kg, day 2): 0.4 (0.1)^c^,^d^,^e mg/dL | GGT ([1]; male, 20 mg/kg, day 2): 0.0 (0.0) U/L | Globulin ([1]; male, 20 mg/kg, day 2): 1.0 (0.0)^c^,^d^,^e g/dL | Glucose ([1]; male, 20 mg/kg, day 2): 175.0 (35.0)^c^,^d^,^e mg/dL | Phos ([1]; male, 20 mg/kg, day 2): 9.3 (3.8) mg/dL | Potassium ([1]; male, 20 mg/kg, day 2): 5.1 (0.6) mmol/L | Sodium ([1]; male, 20 mg/kg, day 2): 140.0 (2.0)^c^,^d^,^e mmol/L | T-Bil ([1]; male, 20 mg/kg, day 2): 0.1 (0.2) mg/dL | TP ([1]; male, 20 mg/kg, day 2): 3.7 (0.1)^c^,^d^,^e g/dL | Triglycerides ([1]; male, 20 mg/kg, day 2): 193.0 (111.0)^c^,^d^,^e mg/dL | Urea N ([1]; male, 20 mg/kg, day 2): 28.0 (6.0)^c^,^d^,^e mg/dL | AUC0-∞ ([2]; pooled NCA): 12,497 ng · h/mL | AUCτ ([2]; pooled NCA): 12,282 ng · h/mL | CL ([2]; pooled NCA): 6.67 mL/min/kg | MRT ([2]; pooled NCA): 2.62 h | λz ([2]; pooled NCA): 0.114 h⁻¹ | Cmax ([2]; pooled, estimate (SE)): 8,919 (1,088)^b ng/mL | Vd (in vivo; both, 20 mg/kg): 0.756 L/kg | level at 600 h (in vivo; female, 10 mg/kg): 12.5 ng/mL

From PMC8923172 (Antimicrobial Agents and Chemotherapy, 2022)
